Results: ChEMBL document CHEMBL1255429, “Efflux pumps are involved in the defense of Gram-negative bacteria against the natural products isobavachalcone and diospyrone” (2010)
Residues, ends and D or L forms follow the SMILES beside them. *: point of attachment. βNA = c1ccc2cc(N*)ccc2c1

What was measured:
Format in all cases: functional
Escherichia coli [1] = assay: Antimicrobial activity against Escherichia coli ATCC 10536 after 18 hrs by rapid INT colorimetric assay; settings: ATCC 10536, 18 h
In short: (§1)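 Strains precultured overnight on Mueller-Hinton agar. Sample dissolved in DMSO-MHB, twofold serial dilutions in MHB, inoculum 1.5 × 10^6 CFU/ml; final DMSO below 2.5%. Incubated 37°C 18 h, then 0.2 mg/ml INT added, 30 min at 37°C. MIC = lowest concentration preventing yellow-to-pink change (complete growth inhibition). DMSO-only wells as negative control.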

Escherichia coli [2] = assay: Antimicrobial activity against Escherichia coli ATCC 8739 after 18 hrs by rapid INT colorimetric assay; settings: ATCC 8739, 18 h
In short: (§2)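 Strains precultured overnight on Mueller-Hinton agar. Samples dissolved in DMSO-MHB, serially diluted twofold in MHB, inoculum 1.5 × 10^6 CFU/ml in MHB added; 37°C, 18 h; final DMSO <2.5%. 0.2 mg/ml INT then added, 30 min at 37°C. MIC = lowest concentration preventing yellow-to-pink reduction, i.e. complete growth inhibition.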

Escherichia coli [3] = assay: Antimicrobial activity against Escherichia coli AG100 after 18 hrs by rapid INT colorimetric assay; settings: AG100, 18 h; in short: as §2
Escherichia coli [4] = assay: Antimicrobial activity against Escherichia coli AG100A after 18 hrs by rapid INT colorimetric assay; in short: as §2
Escherichia coli [5] = assay: Antimicrobial activity against tetracycline-resistant Escherichia coli AG100A after 18 hrs by rapid INT colorimetric assay; in short: as §2
Escherichia coli [6] = assay: Antimicrobial activity against tetracycline-resistant Escherichia coli AG102 after 18 hrs by rapid INT colorimetric assay; settings: AG102, 18 h; in short: as §2
Klebsiella aerogenes [7] = assay: Antimicrobial activity against Enterobacter aerogenes ATCC 13048 after 18 hrs by rapid INT colorimetric assay; settings: ATCC 13048, 18 h; in short: as §1
Klebsiella aerogenes [8] = assay: Antimicrobial activity against Enterobacter aerogenes EA-CM64 after 18 hrs by rapid INT colorimetric assay; settings: EA-CM64, 18 h; in short: as §2
Klebsiella aerogenes [9] = assay: Antimicrobial activity against Enterobacter aerogenes EA289 after 18 hrs by rapid INT colorimetric assay; settings: EA289, 18 h; in short: as §1
Klebsiella aerogenes [10] = assay: Antimicrobial activity against Enterobacter aerogenes EA294 after 18 hrs by rapid INT colorimetric assay; settings: EA294, 18 h; in short: as §2
Klebsiella aerogenes [11] = assay: Antimicrobial activity against Enterobacter aerogenes EA298 after 18 hrs by rapid INT colorimetric assay; settings: EA298, 18 h; in short: as §2
Klebsiella aerogenes [12] = assay: Antimicrobial activity against Enterobacter aerogenes EA27 after 18 hrs by rapid INT colorimetric assay; settings: EA27, 18 h; in short: as §1
Klebsiella aerogenes [13] = assay: Antimicrobial activity against Enterobacter aerogenes EA3 after 18 hrs by rapid INT colorimetric assay; settings: EA3, 18 h; in short: as §1
Klebsiella aerogenes [14] = assay: Antimicrobial activity against Enterobacter aerogenes EA5 after 18 hrs by rapid INT colorimetric assay; settings: EA5, 18 h; in short: as §1
Klebsiella pneumoniae [15] = assay: Antimicrobial activity against Klebsiella pneumoniae ATCC 11296 after 18 hrs by rapid INT colorimetric assay; settings: ATCC 11296, 18 h; in short: as §2
Klebsiella pneumoniae [16] = assay: Antimicrobial activity against Klebsiella pneumoniae KP55 after 18 hrs by rapid INT colorimetric assay; settings: KP55, 18 h; in short: as §1
Klebsiella pneumoniae [17] = assay: Antimicrobial activity against Klebsiella pneumoniae KP63 after 18 hrs by rapid INT colorimetric assay; settings: KP63, 18 h; in short: as §1
Pseudomonas aeruginosa [18] = assay: Antimicrobial activity against Pseudomonas aeruginosa PAO1 after 18 hrs by rapid INT colorimetric assay; settings: PAO1, 18 h; in short: as §2
Pseudomonas aeruginosa [19] = assay: Antimicrobial activity against Pseudomonas aeruginosa PA124 after 18 hrs by rapid INT colorimetric assay; settings: PA124, 18 h; in short: as §2
Enterobacter cloacae [20] = assay: Antimicrobial activity against Enterobacter cloacae Ec07769 after 18 hrs by rapid INT colorimetric assay; settings: Ec07769, 18 h; in short: as §1
Enterobacter cloacae [21] = assay: Antimicrobial activity against Enterobacter cloacae Ec1194 after 18 hrs by rapid INT colorimetric assay; settings: Ec1194, 18 h; in short: as §1
Escherichia coli [22] = assay: Antimicrobial activity against Escherichia coli ATCC 10536 after 18 hrs by rapid INT colorimetric assay in presence of efflux pump inhibitor phenylalanine arginine beta-naphthylamide; settings: ATCC 10536, 18 h
In short: (§3)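 Broth microdilution MIC in Mueller-Hinton broth with PAßN at a final 20 μg/ml throughout. Twofold dilutions of sample from DMSO-MHB stock; inoculum 1.5 × 10^6 CFU/ml; 18 h at 37°C, final DMSO <2.5%. Growth read by INT (0.2 mg/ml, 30 min, 37°C). MIC taken as lowest concentration with no pink colour.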

Escherichia coli [23] = assay: Antimicrobial activity against Escherichia coli ATCC 8739 after 18 hrs by rapid INT colorimetric assay in presence of efflux pump inhibitor phenylalanine arginine; settings: ATCC 8739, 18 h; in short: as §3
Escherichia coli [24] = assay: Antimicrobial activity against Escherichia coli AG100 after 18 hrs by rapid INT colorimetric assay in presence of efflux pump inhibitor phenylalanine arginine; settings: AG100, 18 h
Escherichia coli [25] = assay: Antimicrobial activity against Escherichia coli AG100A after 18 hrs by rapid INT colorimetric assay in presence of efflux pump inhibitor phenylalanine arginine
Escherichia coli [26] = assay: Antimicrobial activity against tetracycline-resistant Escherichia coli AG100A after 18 hrs by rapid INT colorimetric assay in presence of efflux pump inhibitor phenylalanine arginine; in short: as §3
Escherichia coli [27] = assay: Antimicrobial activity against tetracycline-resistant Escherichia coli AG102 after 18 hrs by rapid INT colorimetric assay in presence of efflux pump inhibitor phenylalanine arginine; settings: AG102, 18 h; in short: as §3
Klebsiella aerogenes [28] = assay: Antimicrobial activity against Enterobacter aerogenes ATCC 13048 after 18 hrs by rapid INT colorimetric assay in presence of efflux pump inhibitor phenylalanine arginine; settings: ATCC 13048, 18 h
Klebsiella aerogenes [29] = assay: Antimicrobial activity against Enterobacter aerogenes EA-CM64 after 18 hrs by rapid INT colorimetric assay in presence of efflux pump inhibitor phenylalanine arginine; settings: EA-CM64, 18 h
Klebsiella aerogenes [30] = assay: Antimicrobial activity against Enterobacter aerogenes EA289 after 18 hrs by rapid INT colorimetric assay in presence of efflux pump inhibitor phenylalanine arginine; settings: EA289, 18 h
Klebsiella aerogenes [31] = assay: Antimicrobial activity against Enterobacter aerogenes EA294 after 18 hrs by rapid INT colorimetric assay in presence of efflux pump inhibitor phenylalanine arginine; settings: EA294, 18 h
Klebsiella aerogenes [32] = assay: Antimicrobial activity against Enterobacter aerogenes EA298 after 18 hrs by rapid INT colorimetric assay in presence of efflux pump inhibitor phenylalanine arginine; settings: EA298, 18 h
Klebsiella aerogenes [33] = assay: Antimicrobial activity against Enterobacter aerogenes EA27 after 18 hrs by rapid INT colorimetric assay in presence of efflux pump inhibitor phenylalanine arginine; settings: EA27, 18 h
Klebsiella aerogenes [34] = assay: Antimicrobial activity against Enterobacter aerogenes EA3 after 18 hrs by rapid INT colorimetric assay in presence of efflux pump inhibitor phenylalanine arginine; settings: EA3, 18 h
Klebsiella aerogenes [35] = assay: Antimicrobial activity against Enterobacter aerogenes EA5 after 18 hrs by rapid INT colorimetric assay in presence of efflux pump inhibitor phenylalanine arginine; settings: EA5, 18 h
Klebsiella pneumoniae [36] = assay: Antimicrobial activity against Klebsiella pneumoniae ATCC 11296 after 18 hrs by rapid INT colorimetric assay in presence of efflux pump inhibitor phenylalanine arginine; settings: ATCC 11296, 18 h
Klebsiella pneumoniae [37] = assay: Antimicrobial activity against Klebsiella pneumoniae KP55 after 18 hrs by rapid INT colorimetric assay in presence of efflux pump inhibitor phenylalanine arginine; settings: KP55, 18 h
Klebsiella pneumoniae [38] = assay: Antimicrobial activity against Klebsiella pneumoniae KP63 after 18 hrs by rapid INT colorimetric assay in presence of efflux pump inhibitor phenylalanine arginine; settings: KP63, 18 h
Pseudomonas aeruginosa [39] = assay: Antimicrobial activity against Pseudomonas aeruginosa PAO1 after 18 hrs by rapid INT colorimetric assay in presence of efflux pump inhibitor phenylalanine arginine; settings: PAO1, 18 h
Pseudomonas aeruginosa [40] = assay: Antimicrobial activity against Pseudomonas aeruginosa PA124 after 18 hrs by rapid INT colorimetric assay in presence of efflux pump inhibitor phenylalanine arginine; settings: PA124, 18 h
Enterobacter cloacae [41] = assay: Antimicrobial activity against Enterobacter cloacae Ec07769 after 18 hrs by rapid INT colorimetric assay in presence of efflux pump inhibitor phenylalanine arginine; settings: Ec07769, 18 h
Enterobacter cloacae [42] = assay: Antimicrobial activity against Enterobacter cloacae Ec1194 after 18 hrs by rapid INT colorimetric assay in presence of efflux pump inhibitor phenylalanine arginine; settings: Ec1194, 18 h; in short: as §3

Measured: MIC

N=C(N)NCCC[C@H](NC(=O)[C@@H](N)Cc1ccccc1)C(=O)Nc1ccc2ccccc2c1 [PABETAN] (H-Phe-Arg-βNA)
64 µg/mL: Escherichia coli [4]
> 256 µg/mL: Escherichia coli [1] | Escherichia coli [2] | Escherichia coli [3] | Escherichia coli [5] | Escherichia coli [6] | Klebsiella aerogenes [7] | Klebsiella aerogenes [8] | Klebsiella aerogenes [9] | Klebsiella aerogenes [10] | Klebsiella aerogenes [11] | Klebsiella aerogenes [12] | Klebsiella aerogenes [13] | Klebsiella aerogenes [14] | Klebsiella pneumoniae [16] | Klebsiella pneumoniae [17] | Pseudomonas aeruginosa [18] | Pseudomonas aeruginosa [19] | Enterobacter cloacae [20] | Enterobacter cloacae [21]
256 µg/mL: Klebsiella pneumoniae [15]

CC(C)=CCc1c(O)ccc(C(=O)/C=C/c2ccc(O)cc2)c1O [ISOBAVACHALCONE]
8 µg/mL: Escherichia coli [23] | Escherichia coli [26] | Escherichia coli [27] | Klebsiella aerogenes [11] | Klebsiella aerogenes [33] | Enterobacter cloacae [41]
0.25 µg/mL: Escherichia coli [25]
0.5 µg/mL: Escherichia coli [24] | Klebsiella aerogenes [31] | Klebsiella aerogenes [32] | Klebsiella pneumoniae [38]
16 µg/mL: Escherichia coli [4] | Klebsiella aerogenes [28] | Klebsiella aerogenes [30] | Klebsiella aerogenes [35] | Klebsiella pneumoniae [17] | Pseudomonas aeruginosa [39]
4 µg/mL: Klebsiella pneumoniae [36] | Klebsiella pneumoniae [37] | Pseudomonas aeruginosa [40]
128 µg/mL: Escherichia coli [1] | Klebsiella aerogenes [13] | Enterobacter cloacae [20]
1 µg/mL: Enterobacter cloacae [42]
32 µg/mL: Klebsiella aerogenes [10] | Klebsiella aerogenes [34] | Klebsiella pneumoniae [15] | Klebsiella pneumoniae [16]
256 µg/mL: Escherichia coli [2] | Klebsiella aerogenes [7] | Klebsiella aerogenes [29] | Klebsiella aerogenes [9] | Klebsiella aerogenes [12]
2 µg/mL: Escherichia coli [22]
> 256 µg/mL: Klebsiella aerogenes [8]
64 µg/mL: all other assays above
